# According to the EternaBench riboswitch data:
# Tested on: MS2 coat protein
# Test: apparent Kd, MS2 coat protein; higher = weaker binding; RNA-MaP array; FMN 200 µM where present
# Outline: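 In 100 mM Tris-HCl pH 7.5, 80 mM KCl, 4 mM MgCl2, BSA, DTT, yeast tRNA and Tween-20, SNAP-549-labelled MS2 coat protein was titrated from 0.7 or 1.5 nM, doubling to 3 µM, over designs transcribed by stalled E. coli RNA polymerase on Illumina sequencing-chip clusters. This was done first without ligand, then with ligand held constant. After green signal was normalised to red-channel RNA signal and control-cluster median Fmax, the apparent Kd was taken as the median of filtered per-cluster binding-curve fits.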
# [1] = designed as: OFF switch for flavin mononucleotide, no ligand
# [2] = ligand present: flavin mononucleotide, designed as: OFF switch for flavin mononucleotide
# [3] = designed as: ON switch for flavin mononucleotide, no ligand
# [4] = ligand present: flavin mononucleotide, designed as: ON switch for flavin mononucleotide
Sequence,apparent Kd [1] [µM],apparent Kd [2] [µM],apparent Kd [3] [µM],apparent Kd [4] [µM]
GGUCUACAUGAGGAUCACCCAUGUCAGGAUAUCGUGUGUUUUUUUUCGGCCGCGCGUGCGAGAAGGGACGUCUU,0.0176,0.0181,,
GUUGAUGGAGGAUAUACUGCAGUGAUUGGCAAGAAUCCAGCACAUGAGGAUCACCCAUGUAGAAGGCCAUAACA,0.0258,0.0635,,
ACGGAACAUGAGGAUCACCCAUGUAUCCGAAAUAUGGACUCACAGGAUAUCCAGAGUUGCCAAUCGGAGAAGGGUGACUCCAGA,,,0.0128,0.00991
GUAGCAUACGGAGGAUAUUCAUUAAAACAUGAGGAUCACCCAUGUAAAUUGGGAGAAGGCCGUAUGCUACAAGAGCGAAAGCUC,,,0.0183,0.00548
GUACAUGAGCAGAAGGGCAAUUAAUUAAAUUUUUAUGUUUAUCAGAUAUGCAGGAUAUGUUAAACAUGAGGAUCACCCAUGUAC,,,0.129,0.0658
AUGAGAGCAGGAUAUGCAGGUGUGCCGGAAGAAAGAAGAAGACAUGAGGAUCACCCAUGUAGAAGGGCUAGCCC,0.0191,0.0156,,
UGCUUCAUGUAAGGAUAUGCAGCCGUUUCGGCUGCAGAAGGUACUAUAAUACAUGAGGAUCACCCAUGUCUCUCGCAUUGCGAG,,,0.24,0.0956
AGUGGGCUAGGAUAUCGAUGAACUCACAUGAGGAUCACCCAUGUGUCUUUGGUGGGCGCACGAGAAGGAGUAAGAU,0.0404,0.0433,,
ACAGAGGCUGACAUGAGGAUCACCCAUGUUAGAUUGUUAUGUCAGGAUAUUAUCUCGCAACGAGAUAAGAAGGGACCCUCUGUG,,,0.0375,0.00798
AUCUCGUCAGGAUAUUGGAUUUGGAUUGAAAGGUUUAGGUUUAAGAAGGGACAUGAGGAUCACCCAUGUCUGGU,0.0218,0.0215,,
UUAUCUCAUGAGAAGGACAUGAGGAUCACCCAUGUAGGAUAUCAUGGGUCAGUGGAAUUGAAUCUUCGGAUUCAAUAACUCUAC,,,0.0725,0.0119
AAUUAGGUCACAGGAUAUACAACAUCCAUAGCUGUAGAAGGGUGUCAAAAUAAUAUCUGACAUGAGGAUCACCCAUGUUUCCAC,,,0.0158,0.0127
UUUUCGCGCGCAGGAUAUCCCAUGUGGUUCACACAUGAGGAUCACCCAUGUUUCACCCAUGUGCGGGAGAAGGGUGCGCGUUUC,,,0.368,0.189
UGUCGGUAGUAGAAGGGUAAGACAUGAGGAUCACCCAUGUGAUUUGGGUAUACAGGAUAUGCUUAUAUAUAAGAUUAAAUUAUU,0.674,0.47,,
UUAUGAGAGCAGGAUAUCUUAUUUUUUUUUUGUGGAGAAGGGCUGACAUGAGGAUCACCCAUGUGGUCCUAGAU,0.0279,0.0329,,
CGCUGUCAUGCAGGAUAUGCAUUGGUUUACAAUGCAGAAGGGCGAUUACAUGAGGAUCACCCAUGUGUAGACAGUGAAGAAGAG,,,0.157,0.0129
CACAUUUUAACAGGAUAUGUAUGGUUGCUUAUUAUUGCAUAUUCAAUUAUUACAGAAGGGUUAUACAUGAGGAUCACCCAUGUG,,,0.021,0.0155
GGUUGACAAAGUCAACCUAUUCGAACAUGAGGAUCACCCAUGUAGGAUAUGCUACUCAAAGAGUAGCAGAAGGACAUGUGCCUU,0.0327,0.172,,
UAGAUGGGAGGAUAUACGUAGAUACAGAUUCGUGUAGUGCUACAUGAGGAUCACCCAUGUAGAAGGCCCGUCUU,0.0136,0.0229,,
AAAACAUGAGGAUCACCCAUGUAUAGAGCGGUUAAUAAAGGUGAGGAUAUACUAAAUUUUAUAUAGUAGAAGGCACUGGGUACU,,,0.0267,0.0305
GGCAAUAUGUAGGAUAUCGUAUCGGAAACGAUACGAGAAGGGCAAACAUGAGGAUCACCCAUGUUCCUUAAGCC,0.015,0.0174,,
UUAUCUCAUGAGAAGGACAUGAGGAUCACCCAUGUAGGAUAUCAUGGGUCAGAGGAAUUGAAUCUAAUGAUUCAAUUACUCUUC,,,0.0605,0.0104
GCAUCCAAUGUGAGGAUAUACCUCUGGAUACAGAGGUAGAAGGCACAUGAGGAUCACCCAUGUUACUAGGAUGC,0.0208,0.0444,,
